For eleven molecules, inhibition results are on record in ChEMBL document CHEMBL1132805, “Parallel synthesis of isatin-based serine protease inhibitors” (Bioorg Med Chem Lett, 2000).

The target of test [1] is T1, Chymotrypsin-C (Homo sapiens) (UniProt Q99895).
T1 sequence (whole entry): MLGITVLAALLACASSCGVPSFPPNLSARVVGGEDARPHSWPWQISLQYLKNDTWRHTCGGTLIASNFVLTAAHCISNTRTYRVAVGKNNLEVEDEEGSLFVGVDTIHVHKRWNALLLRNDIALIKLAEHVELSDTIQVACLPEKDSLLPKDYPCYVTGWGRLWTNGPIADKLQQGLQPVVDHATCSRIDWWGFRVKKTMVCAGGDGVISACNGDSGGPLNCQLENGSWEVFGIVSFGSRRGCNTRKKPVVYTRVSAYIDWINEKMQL
The test can be described thus: Inhibition of human Serine protease chymotrypsin at 20 ug/mL. In short, it runs like this:
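Fluorogenic substrate Suc-Ala-Ala-Pro-Phe-AMC. Chymostatin serves as the control inhibitor. Reaction in 50 mM Tris-HCl pH 7.2 with 15% glycerol, incubated 60 min at 37 °C. AMC fluorescence is read at ex/em 370/460 nm. Compounds are from DMSO stock, 10 mg/mL. Compound quenching is checked against free AMC in the same buffer.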

In test [2] the target is Plasminogen (Homo sapiens) (UniProt P00747). The test can be described thus: Inhibition of human plasmin at 20 ug/mL. In short, it runs like this:
(§1)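 Plasmin from human plasma, 165 pM in reaction, with fluorogenic H-Ala-Phe-Lys-AMC. α2-Antiplasmin serves as the control inhibitor. Run in 50 mM Tris-HCl pH 7.2, 15% glycerol, 60 min at 37 °C. Read-out is AMC fluorescence at ex/em 370/460 nm. Compounds come from 10 mg/mL DMSO stock. Quenching is checked with free AMC in the same buffer.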

The target of test [3] is T2, Neutrophil elastase (Homo sapiens) (UniProt P08246).
T2 sequence (whole entry): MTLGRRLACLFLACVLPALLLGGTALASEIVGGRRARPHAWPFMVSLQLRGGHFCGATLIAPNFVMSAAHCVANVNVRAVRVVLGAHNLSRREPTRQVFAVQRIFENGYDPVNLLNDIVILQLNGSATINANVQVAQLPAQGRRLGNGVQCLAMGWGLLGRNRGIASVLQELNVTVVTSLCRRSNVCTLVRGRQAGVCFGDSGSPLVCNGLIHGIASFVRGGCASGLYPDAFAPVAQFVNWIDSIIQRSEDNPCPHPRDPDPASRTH
As to the kind of experiment: Inhibition of human leucocyte elastase at 20 ug/mL. In short, it runs like this: (§2)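 Human leukocyte elastase at 40 nM in reaction, with substrate Suc-Ala-Pro-Ala-AMC. A commercial elastase inhibitor serves as control. 50 mM Tris-HCl pH 7.2 with 15% glycerol, 60 min at 37 °C. Fluorescence read at 370/460 nm. Compounds are added from 10 mg/mL DMSO stock. Quenching is assessed on free AMC in the assay buffer.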

Test [4] concerns the target Plasminogen (Homo sapiens) (UniProt P00747). As to the kind of experiment: Evaluated for percent inhibition of human plasmin at 20 ug/mL; NA means not active. In short, it runs like this: as §1
Test [5] deals with T2, Neutrophil elastase (Homo sapiens). The test can be described thus: Evaluated for percent inhibition of human leucocyte elastase at 20 ug/mL; NA means not active. In short, it runs like this:
as §2

Active and inactive are the calls of the source. No cut-off for these calls is given here.

Chain of Plasminogen (Homo sapiens) (P00747 97-580 limits assumed): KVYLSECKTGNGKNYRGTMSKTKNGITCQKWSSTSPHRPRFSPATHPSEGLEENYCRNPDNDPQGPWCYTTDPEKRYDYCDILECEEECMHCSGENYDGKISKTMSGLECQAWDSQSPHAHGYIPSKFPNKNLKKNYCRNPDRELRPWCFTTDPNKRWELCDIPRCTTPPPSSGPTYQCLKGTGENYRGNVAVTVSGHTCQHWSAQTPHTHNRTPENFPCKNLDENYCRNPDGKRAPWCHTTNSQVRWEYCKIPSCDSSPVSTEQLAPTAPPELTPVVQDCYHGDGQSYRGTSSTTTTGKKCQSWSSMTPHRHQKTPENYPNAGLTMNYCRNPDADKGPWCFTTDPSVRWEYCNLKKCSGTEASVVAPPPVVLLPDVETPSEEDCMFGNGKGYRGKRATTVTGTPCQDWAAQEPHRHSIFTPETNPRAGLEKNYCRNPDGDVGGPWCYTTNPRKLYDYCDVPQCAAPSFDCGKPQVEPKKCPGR
Chain of Plasminogen (Homo sapiens) (P00747 581-810 limits assumed): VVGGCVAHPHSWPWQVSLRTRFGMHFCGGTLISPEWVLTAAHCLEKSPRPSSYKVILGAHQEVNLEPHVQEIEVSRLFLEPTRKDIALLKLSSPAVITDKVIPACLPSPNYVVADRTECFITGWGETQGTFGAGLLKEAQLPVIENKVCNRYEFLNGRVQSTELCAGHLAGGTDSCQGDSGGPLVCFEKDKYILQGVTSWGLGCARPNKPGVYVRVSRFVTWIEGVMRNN

For the molecule `O=C(CN1C(=O)C(=O)c2ccccc21)c1ccc(Cl)cc1`, the inhibition – broadly, the relative decrease from the control value, in per cent – turned out to be 89% in test [1], 87% in test [2] and 56% in test [3].
For `CCCCOC(=O)Nc1cccc(NC(=O)NC(=O)N2CCN(C(=O)CN3C(=O)C(=O)c4cc([N+](=O)[O-])ccc43)CC2)c1`, in that order: 87%, 82% and 94%.
With `Cc1ccc(C(=O)CN2C(=O)C(=O)c3ccccc32)cc1`, the inhibition is 94% in test [1], 84% in test [2] and 45% in test [3].
Consider `CC(C)C[C@H](NC(=O)[C@@H](NC(=O)N[C@@H](Cc1ccccc1)C(=O)O)C1CCNC(=N)N1)C(=O)N[C@H](C=O)Cc1ccccc1` (stereo partly drawn), for which, in test [1], the inhibition was 95%. Also, the inhibition entry in test [4] and in test [5] was “inactive” throughout.
Consider `O=C1C(=O)N(CC(=O)N2CCN(C(=O)Nc3cccc4ccccc34)CC2)c2ccc(Cl)cc21`, for which the inhibition in test [1] was 82%; in test [2] it was 80%; in test [3], 74%.
As to `O=C1C(=O)N(CC(=O)N2CCN(C(=O)Nc3cccc4ccccc34)CC2)c2ccc(OC(F)(F)F)cc21`, the inhibition was found to be 79% in test [1], 77% in test [2] and 79% in test [3].
As to `O=C(CN1C(=O)C(=O)c2ccccc21)c1ccc(F)cc1`, the inhibition in test [1] is 83%; in test [2] it was 89%; in test [3], 90%.
For `NC(=O)CN1C(=O)C(=O)c2ccccc21`, in that order: 5%, 29% and 3%.
For `O=C(CN1C(=O)C(=O)c2cc(OC(F)(F)F)ccc21)c1ccc2ccccc2c1`, in that order: 97%, 86% and 64%.
For `CC(C)(C)C(=O)CN1C(=O)C(=O)c2ccccc21`, in that order: 85%, 55% and 51%.
For the molecule `N#Cc1cccc(NC(=O)N2CCN(C(=O)CN3C(=O)C(=O)c4cc(OC(F)(F)F)ccc43)CC2)c1`, the inhibition in test [1] came out at 77%; in test [2] it was 57%; in test [3], 26%.
